pIC50, pKd: −log10 of the molar value. Active and inactive are the calls of the source. The calls are words filed in the database; no cut-off is given here.
How the values were obtained:
[1] = Binding affinity to VEGF promoter G-quadruplex DNA (unknown origin) after 1 min by fluorescence titration method; format: ADME
Outline: (§1)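 Oligonucleotide stock added stepwise to fixed-concentration compound in 10 mM Tris-HCl pH 7.2, 100 mM KCl; equilibrated ≥1 min after each addition, emission read with excitation at 350 nm. KD from fitting titration data to the Benesi–Hildebrand equation; 1:1 stoichiometry checked by Job plot.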

[2] = Binding affinity to BCL2 promoter G-quadruplex DNA (unknown origin) after 1 min by fluorescence titration method; format: ADME; outline: as §1
[3] = Binding affinity to KRAS promoter G-quadruplex DNA (unknown origin) after 1 min by fluorescence titration method; format: ADME; outline: as §1
[4] = Stabilization of c-Myc promoter pu22 G-quadruplex DNA (unknown origin) assessed as change in melting temperature at 15 uM by circular dichroism spectroscopic assay
Outline: (§2)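 CD melting of 3 µM annealed G-quadruplex with or without 15 µM ligand in 10 mM Tris-HCl pH 7.2 with 2 mM KCl (50 mM KCl for htg22 and HRAS); read every 5 °C over 25–95 °C, heating 1 °C/min.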

[5] = Stabilization of antiparallel HRAS G-quadruplex DNA (unknown origin) assessed as effect on melting temperature at 15 uM by circular dichroism spectroscopic assay; format: ADME; outline: as §2
[6] = Stabilization of c-Kit1 promoter G-quadruplex DNA (unknown origin) assessed as effect on melting temperature at 15 uM by circular dichroism spectroscopic assay; format: ADME; outline: as §2
[7] = Stabilization of BCL2 promoter G-quadruplex DNA (unknown origin) assessed as effect on melting temperature at 15 uM by circular dichroism spectroscopic assay; format: ADME
Outline: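 G-quadruplex at 3 µM, with or without 15 µM compound, in 10 mM Tris-HCl pH 7.2 containing 2 mM KCl; CD recorded every 5 °C from 25 to 95 °C at a heating rate of 1 °C/min.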

Homo sapiens [8] = organism: Homo sapiens; assay: Stabilization of c-Myc promoter G-quadruplex DNA in human Raji cells assessed as downregulation of exon 2 transcriptional level after 6 hrs by RT-PCR analysis; format: cell-based
Outline: (§3)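 RAJI and CA46 cells treated 6 h over a concentration range; total RNA reverse-transcribed (oligo dT18, M-MLV, 42 °C 1 h then 85 °C 5 min); exon 1 and exon 2 amplified by real-time PCR with exon-specific primers, products run on 1% agarose gel; three repeats.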

Homo sapiens [9] = organism: Homo sapiens; assay: Stabilization of c-Myc promoter G-quadruplex DNA in human CA46 cells assessed as effect on exon 2 transcriptional level at 1.25 to 5 uM after 6 hrs by RT-PCR analysis; format: cell-based; outline: as §3
SiHa [10] = assay: Cytotoxicity against human SiHa cells assessed as reduction in cell viability after 24 hrs by MTT assay; format: functional, cell-based
Outline: (§4)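 Cells seeded at 5.0×10^3 per well, exposed to compound for 24 h; MTT (2.5 mg/mL) added for 4 h, formazan dissolved in DMSO, OD read at 570 nm. Triplicate; IC50 from curves of mean OD against concentration.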

Huh-7 = assay: Cytotoxicity against human Huh7 cells assessed as reduction in cell viability after 24 hrs by MTT assay; format: functional, cell-based; details: Huh-7, 24 h; outline: as §4
A-375 = assay: Cytotoxicity against human A375 cells assessed as reduction in cell viability after 24 hrs by MTT assay; format: functional, cell-based; details: A-375, 24 h; outline: as §4
SiHa [11] = assay: Cytotoxicity against human SiHa cells assessed as cell growth inhibition at 1.2 to 3 uM after 130 hrs by RTCA assay; format: functional, cell-based
Outline: (§5)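 Cells seeded at 2000 per well on impedance plates, settled 20 min at room temperature, profiled 24 h; medium then replaced with compound-containing medium and cells monitored to 130 h total. Cell index normalized to 1.0 at the time point just before compound addition.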

BJ = assay: Cytotoxicity against human BJ cells assessed as cell growth inhibition at 1.2 to 3 uM after 130 hrs by RTCA assay; format: cell-based; outline: as §5
SiHa [12] = assay: Induction of apoptosis in human SiHa cells assessed as early apoptotic cells at 5 uM after 24 hrs by Annexin V-FITC/propidium iodide-staining based flow cytometric analysis; format: functional
[13] = Stabilization of Bcl2 G-quadruplex DNA in human SiHa cells assessed as effect on Bcl2 mRNA level at 1.25 to 5 uM fter 6 hrs by RT-PCR method; format: ADME, cell-based
Outline: (§6)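 SiHa cells (2.0×10^5 per well) treated 6 h; total RNA (2 µg) reverse-transcribed with oligo dT18 and M-MLV at 42 °C for 1 h, 85 °C for 5 min; PCR: 95 °C 5 min, then 30 cycles of 95 °C 30 s, 58 °C 30 s, 72 °C 40 s; products checked on agarose gel.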

[14] = Stabilization of c-Kit G-quadruplex DNA in human SiHa cells assessed as effect on c-Kit mRNA level at 1.25 to 5 uM fter 6 hrs by RT-PCR method; format: ADME, cell-based
Outline: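 SiHa cells (2.0×10^5) dosed 6 h; total RNA reverse-transcribed with oligo dT18 primer and M-MLV (42 °C 1 h, 85 °C 5 min); PCR 95 °C 5 min then 30 cycles (95 °C 30 s, 58 °C 30 s, 72 °C 40 s); products checked on agarose gel.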

[15] = Stabilization of KRAS G-quadruplex DNA in human SiHa cells assessed as effect on […] mRNA level at 1.25 to 5 uM fter 6 hrs by RT-PCR method; format: ADME, cell-based; outline: as §6
[16] = Stabilization of HRAS G-quadruplex DNA in human SiHa cells assessed as effect on HRAS mRNA level at 1.25 to 5 uM fter 6 hrs by RT-PCR method; format: ADME, cell-based; outline: as §6
U2OS = assay: Cytotoxicity against human U2OS cells assessed as reduction in cell viability after 24 hrs by MTT assay; format: functional, cell-based; outline: as §4
SiHa [17] = assay: Induction of cell cycle arrest in human SiHa cells assessed as downregulation of Cyclin D1 protein levels after 24 hrs by Western blot analysis; format: functional, cell-based
Outline: (§7)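 SiHa cells (2.0×10^5 per well) treated 24 h, lysed at 4 °C for 30 min, supernatant cleared at 15,000 rpm; protein measured by BCA, 30 µg resolved on 10% SDS-PAGE, transferred to nitrocellulose, blocked in 5% milk/TBS-Tween 1 h, primary antibodies overnight at 4 °C, HRP secondaries 2 h at room temperature.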

SiHa [18] = assay: Induction of cell cycle arrest in human SiHa cells assessed as downregulation of CDK6 protein levels after 24 hrs by Western blot analysis; format: functional, cell-based; outline: as §7
SiHa [19] = assay: Induction of cell cycle arrest in human SiHa cells assessed as upregulation of p27 protein levels after 24 hrs by Western blot analysis; format: functional, cell-based; outline: as §7
[20] = Binding affinity to 1 uM BCL2 promoter G-quadruplex DNA (unknown origin) at 1 uM after 1 min by fluorescence spectroscopic analysis; format: ADME
Outline: (§8)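 Fluorescence emission spectra of 1 µM compound mixed with 1 µM pre-annealed oligonucleotide (G-quadruplexes folded in 100 mM KCl by heating to 95 °C for 5 min, slow cooling), in Tris-HCl buffer.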

[21] = Binding affinity to 1 uM PDGFA promoter G-quadruplex DNA (unknown origin) at 1 uM after 1 min by fluorescence spectroscopic analysis; format: ADME; outline: as §8

pKd [1]: 6.05
pKd [2]: 6.10
pKd [3]: 6.00
ΔTm [4]: 20 °C
Activity [5]: Not Active
Activity [6]: Not Active
Activity [7]: Not Active
Activity [13]: Not Active
Activity [14]: Not Active
Activity [15]: Not Active
Activity [16]: Not Active
Activity [20]: Not Active
Activity [21]: Not Active
SMILES: CCn1c2ccccc2c2cc(-c3nc(-c4ccc(N5CCN(C)CC5)cc4)c(-c4ccc(N5CCN(C)CC5)cc4)n3-c3ccc(OC)cc3)ccc21
Activity (Homo sapiens [8]): Dose-dependent effect
Activity (Homo sapiens [9]): inactive
pIC50 (SiHa [10]): 5.48
pIC50 (Huh-7): 5.39
pIC50 (A-375): 5.38
growth inhibition (GI) (SiHa [11]): Active
growth inhibition (GI) (BJ): Non-Toxic
Activity (SiHa [12]): 22%
pIC50 (U2OS): 5.17
Activity (SiHa [17]): Dose-dependent effect
Activity (SiHa [18]): Dose-dependent effect
Activity (SiHa [19]): Dose-dependent effect
